Screens as filed in PubChem BioAssay.
ASAP1 inh = inhibitors of human ASAP1 ArfGAP activity, primary screen, biochemical, fluorescence polarization; ASAP1-stimulated ARF1 GTP hydrolysis, GDP FP detection; hit rate 0.19% among 360,000; Arf-GAP with SH3 domain, ANK repeat and PH domain-containing protein 1 (Homo sapiens), …; inhibition, % at 16.5 µM; in the data active means inhibition above about 25%;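 further: 0% = vehicle with enzyme and substrate and 100% = no enzyme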
Target sequence (Q9ULH1 325-724 limits assumed): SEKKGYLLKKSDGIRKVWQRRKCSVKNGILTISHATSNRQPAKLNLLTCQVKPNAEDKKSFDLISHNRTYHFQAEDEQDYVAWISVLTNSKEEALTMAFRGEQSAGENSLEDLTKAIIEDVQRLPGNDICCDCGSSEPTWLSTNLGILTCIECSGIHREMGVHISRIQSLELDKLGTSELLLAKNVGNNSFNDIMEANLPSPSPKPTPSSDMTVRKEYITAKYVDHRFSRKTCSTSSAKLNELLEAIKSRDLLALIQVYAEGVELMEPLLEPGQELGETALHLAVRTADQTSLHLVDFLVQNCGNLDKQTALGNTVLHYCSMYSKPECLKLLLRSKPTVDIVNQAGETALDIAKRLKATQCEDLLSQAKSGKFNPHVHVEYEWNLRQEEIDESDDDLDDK
ARFGAP1 inhibitor = inhibitors of rat ARFGAP1 GAP activity, primary screen, biochemical, fluorescence polarization, GDP tracer. Arfgap1-stimulated ARF1 GTP hydrolysis, GDP FP detection. ADP-ribosylation factor GTPase-activating protein 1 (Rattus norvegicus), Q62848. hit rate 0.26% among 360,000. inhibition, % at 16.5 µM. AID 651572, 2012;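 active means inhibition above a per-plate limit, mean inhibition of low control wells plus 3 SD, cut at about 25% in these data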;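 further: 0% = DMSO wells with enzyme and 100% = wells lacking Arfgap1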
Target sequence (Q62848 1-136 limits assumed): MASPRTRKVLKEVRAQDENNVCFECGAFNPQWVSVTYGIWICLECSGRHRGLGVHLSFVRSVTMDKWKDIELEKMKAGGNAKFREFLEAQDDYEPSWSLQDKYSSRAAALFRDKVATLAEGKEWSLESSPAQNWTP
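Repeats: one replicate per compound; assay system: rat Arfgap1 catalytic domain, aa 1-136; times: enzyme reaction 120 min at 25 °C after 20 min preincubation; detection: FP of antibody-bound GDP Alexa 633 tracer, ex 620/em 688 nm; benchmarks: high control wells lacking Arfgap1, low control full reaction with DMSO; reagent: human ARF1(Δ1-17)-GTP substrate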
PKD1 kinase inh = inhibitors of human PKD1 kinase, biochemical, fluorescence polarization; Serine/threonine-protein kinase D1 (Homo sapiens), Q15139; PKD1 kinase fluorescence polarization assay; inhibition, % (no concentration beside the values); hit rate 0.056% among 200,000; AID 797, 2007; in the data active means inhibition above about 50%
PP5 primary = PP5 phosphatase inhibitors, primary screen, biochemical, fluorescence | Serine/threonine-protein phosphatase 5 (Homo sapiens), P53041 | purified PP5c, OMFP substrate fluorescence | inhibition, % at 6.7 µM | hit rate 0.18% among 320,000;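 active means inhibition above the campaign's mean inhibition across all tested compounds plus 3 SD, cut at about 9.5% in these data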;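 further: 0% = DMSO only and 100% = 100 µM cantharidin control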
ASAP1 inh confirm = ASAP1 GAP activity inhibitors, confirmation, biochemical, fluorescence polarization, human, triplicate. shares compounds with ASAP1 inh. ASAP1-stimulated Arf1 GTPase, GDP fluorescence polarization. inhibition, % at 16.5 µM. AID 624431, 2012. hit rate 37% among 620;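 active means mean inhibition over triplicates exceeds the hit threshold derived for the earlier primary screening run, cut at about 25% in these data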
The depositor's hits bear a star; / = no result shown; ! = not confirmed by another sample. Most compounds without a hit are left out; they make up all but 0.54% or so of the library.

SMILES	ASAP1 inh	ARFGAP1 inhibitor	PKD1 kinase inh	PP5 primary	ASAP1 inh confirm
CCOC(=O)c1[nH]c(C)c(C(=O)Nc2ccc(C)c(C)c2)c1C	26*	-10	-13	-1	2
CCOC(=O)Cc1csc(NC(=O)c2ccc(C)cc2)n1	4	-12	-10	-1	/
Cc1cccc(OCc2nnc(SCC(=O)Nc3ccc(N4CCOCC4)cc3)o2)c1	32*	3	/	-1	2
Cc1ccc(C2=NC(=O)/C(=C/c3cc(O)c(O)c(Br)c3)S2)cc1	30*	-10	-2	/	69*
CC(C)N(C(=O)Nc1ccc2nsnc2c1)C(C)C	41*	20	-1	9	7
Cc1snc(S(=O)(=O)/C(C#N)=N\Nc2ccccc2)c1C#N	-2	2	2	0	/
CC(=O)c1ccc(CCCCc2ccc(C(C)=O)cc2)cc1	25*	-7	/	/	1
CCCCCCCCN1C(=O)[C@@H](CC(=O)NCCc2ccccc2OC)C[C@@]2(C(=O)OC)C1=C[C@H](C1CCCC1)O[C@@H]2C	5	0	/	/	/
O=C(COc1ccc(/C=N/NC(=O)c2ccncc2)cc1)Nc1cccc([N+](=O)[O-])c1	29*	7	/	0	8
O=C(CSc1nc2ccc(Nc3nc(N4CCOCC4)nc(N4CCOCC4)n3)cc2s1)Nc1ccccc1	-1	0	/	/	/
CC1CCN(C(=O)COC(=O)c2cc3ccccc3cc2O)CC1	26*	8	-11	4	15
O=C(CSc1ncnc2scc(-c3ccccc3)c12)N1CCN(Cc2ccc3c(c2)OCO3)CC1	31*	11	-1	-1	46*
Cc1ccccc1C(=O)NC1CC2CCCC(C1)N2CC(C)C (stereo unspecified)	-7	-3	/	/	/
Cc1ccc(C=NNC(=O)c2cc(-c3cccnc3)nc3ccccc23)o1	25*	3	/	/	10
N#Cc1cn(CC(=O)NCCc2c[nH]c3ccccc23)c2ccccc12	27*	-8	0	4	7
Cc1ccc2nc(SCC(=O)Nc3ccc(F)cc3F)[nH]c2c1	27*	6	-9	8	5
CS(=O)(=O)N(CC(=O)Nc1ccccc1C(=O)NCc1ccccc1)c1ccc2c(c1)OCCO2	3	-7	2	0	/
CC1(C(=O)Nc2cnc3ccccc3c2)CCN1Cc1ccc(-c2ccccc2)o1 (stereo unspecified)	-2	1	/	/	/
Cc1ccc(S(=O)(=O)Nc2ccc(NC(=O)c3cccs3)cc2)cc1	25*	6	-12	3	7
CCO[C@H]1OC(C(=O)Nc2ccccc2)=C[C@@H](c2csc3ccccc23)[C@@H]1CCCO	25*	16	-2	7	19
CC1C(=O)N(Cc2cn(Cc3ccco3)nn2)CCS(=O)(=O)N1Cc1ccc(-c2cccc(N(C)C)c2)cc1 (stereo unspecified)	-4	4	/	/	/
Fc1ccc(CN2CCN(c3ncc(Cc4ccccc4)cn3)CC2)c(Cl)c1	-2	0	/	/	/
COc1ccc(NC(=O)C[C@H]2C(=O)N(c3ccc(Br)cc3)C[C@@H]2c2ccc(OC)cc2)cc1	0	0	/	/	/
Cc1ccc(NC(=O)CN2C(=O)S/C(=C\c3cc(Cl)c(OCC(=O)O)c(Cl)c3)C2=O)cc1	65*	37*	/	0	75*
C#CCN(C[C@@H]1[C@@H](OC(=O)NCc2ccco2)[C@@H](OC(=O)NCc2ccco2)CN(C(=O)OC(C)C)N1C(=O)OC(C)C)S(=O)(=O)c1ccc(C)cc1	-13	15	/	/	/
SMILES	ASAP1 inh	ARFGAP1 inhibitor	PKD1 kinase inh	PP5 primary	ASAP1 inh confirm
COc1ccc(C)cc1NC(=O)CCC(=O)Nc1ccc2nc(N3CCN(C)CC3)cc(C)c2c1	/	/	-7	-2	/
CCN=C1NC(c2cccc(F)c2)C(C(=O)OC)=C(C)N1Cc1ccccc1C(F)(F)F (stereo unspecified)	1	3	/	/	/
Oc1cccc(Nc2nc(-c3ccccc3)nc3ccccc23)c1	27*	19	/	4	28*
Cc1ccc(SCC(=O)NC2CC2)cc1	27*	-3	/	1	0
Cc1ccc(/C=N/NC(=O)CCCOc2ccc(Cl)cc2Cl)cc1[N+](=O)[O-]	50*	22	-3	5	37*
CCc1c(Cc2cccc(F)c2)ncn1CCc1ccccc1OC	-4	6	/	/	/
COC(=O)c1sc2cc(C(F)(F)F)cnc2c1-c1ccccc1	-10	-7	-12	1	/
O=C(O)CC1(CC(=O)Nc2cc(F)ccc2Cl)CCCCC1	25*	15	/	4	3
COC(=O)c1ccc2nc(-c3ccc(Cl)cc3)c(Cc3ccccc3)n2c1	-13	0	/	/	/
COc1cc2oc3ccc(C#Cc4ccccn4)cc3c(=O)c2cc1OC	31*	-6	/	0	40*
Clc1ccc(SCc2cc(N3CCOCC3)nc(-c3ccccn3)n2)cc1	-10	-12	2	1	/
CC(=O)C[C@@H]1SC[C@H](c2ccccc2)N1S(=O)(=O)c1ccc(C)cc1	-6	20	/	/	/
CC1=CC2=NC(=O)/C(=C\c3ccc(-c4ccc(Cl)cc4)o3)C(=N)N2O1	30*	4	1	/	87*
COc1ccc(/C=N/NC(=O)c2nc(-c3ccccc3)cc(-c3ccccc3)n2)cc1O	26*	11	5	-1	32*
C[C@@H]1CN([C@H](C)CO)S(=O)(=O)c2ccc(Br)cc2O[C@H]1CN(C)C(=O)C1CCCCC1	0	7	/	/	/
COC(=O)c1cc2c(c3c4cc(F)ccc4n(S(=O)(=O)c4ccc(C)cc4)c13)C(=O)N(Cc1ccc(C(F)(F)F)cc1)C2	-5	-2	/	/	/
COc1ccc(/C=N/NC(=O)CN(C2=NS(=O)(=O)c3ccccc32)c2ccccc2)cc1	-9	-8	-13	3	/
COC(=O)[C@]12C[C@H](CC(=O)N3CCC(c4ccccc4)CC3)C(=O)N(Cc3ccccc3)C1=C[C@H](C(C)C)O[C@@H]2C1CC1	5	-1	/	/	/
COc1ccc(Br)cc1C(=O)NC(=S)Nc1ccc(CN2CCOCC2)cc1	27*	12	/	5	2
CC(Oc1ccc(Cl)cc1Cl)c1nc(-c2ccc(NC(=O)c3ccncc3)cc2)no1 (stereo unspecified)	25*	4	13	3	8
COC(=O)c1ccc2nc(-c3ccco3)c(Cc3ccccc3OC)n2c1	-6	2	/	/	/
O=C(N/N=C/c1ccc(Br)s1)c1ccc([N+](=O)[O-])cc1	36*	12	-1	0	97*
COC(=O)c1cccc(Nc2nc(-c3ccncc3)nc3ccccc23)c1	28*	0	/	-10	57*
O=c1c2[nH]cnc2n(-c2ccc(F)cc2)c(=O)n1Cc1ccccc1	8	-1	/	2	/
C[C@@H]1CN([C@@H](C)CO)C(=O)CCCn2cc(nn2)CO[C@H]1CN(C)C(=O)CCC(F)(F)F	-3	0	/	/	/
